Results on 18 molecules are retold here after ChEMBL document CHEMBL3867441, “Boesenberols, Pimarane Diterpenes with TRAIL-Resistance-Overcoming Activity from Boesenbergia pandurata” (J Nat Prod, 2016).

The structures appear in SMILES notation. Activity calls are given as the source filed them. The rule behind the calls is not given here.

The subject of series [1] is AGS. Kind of series: Potentiation of TRAIL-induced cytotoxicity against human AGS cells assessed as reduction in cell viability at 40 to 120 uM measured after 24 hrs by FMCA method. The series is classed as functional, cell-based. In a few lines: (§1)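 FMCA viability assay in TRAIL-resistant AGS cells or HEK293 cells (HEK293 in DMEM, 10% FBS, 1% penicillin-streptomycin). Cells are seeded at 6 × 10^3 per well, left 24 h at 37 °C in 5% CO2, then exposed to test sample at several doses with or without TRAIL (100 ng/mL) for 24 h. Cells are PBS-washed and given […] (10 μg/mL) in PBS for 1 h at 37 °C. Fluorescence is read at ex 485/em 538 nm. Means ± SD, n = 4; luteolin is the positive control and DMSO the negative control.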

Series [2] has as its system AGS. The experiment in a line: Potentiation of TRAIL-induced cytotoxicity against human AGS cells assessed as reduction in cell viability at 5 to 30 uM measured after 24 hrs by FMCA method. Type of series: functional, cell-based. Summed up:
as §1

Series [3] concerns AGS. Kind of series: Potentiation of TRAIL-induced cytotoxicity against human AGS cells assessed as reduction in cell viability at 20 to 60 uM measured after 24 hrs by FMCA method. The series is classed as functional, cell-based. Summed up:
as §1

For series [4], the system named is AGS. The experiment in a line: Potentiation of TRAIL-induced cytotoxicity against human AGS cells assessed as reduction in cell viability at 10 to 30 uM measured after 24 hrs by FMCA method. Type of series: functional, cell-based. In a few lines: as §1
A short description of series [5]: Upregulation of Fas protein expression in human AGS cells measured after 24 hrs by Western blot analysis. Type of series: functional, cell-based. In a few lines: (§2)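 Western blot in AGS cells. Cells are seeded for 24 h and treated with compound at the indicated concentrations for 24 h. Lysis is in Tris·HCl (20 mM, pH 7.4), NaCl 150 mM, 0.5% Triton X-100, 0.5% deoxycholate, EDTA 10 mM, orthovanadate 1 mM, NaF 0.1 mM and protease inhibitors. Proteins are run on 12.5% SDS-PAGE and transferred to PVDF, blocked in 5% milk/TBST, probed with primary and then HRP secondary antibodies, and detected by ECL. β-Actin is the internal control.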

Series [6] can be described thus: Upregulation of CHOP expression in human AGS cells measured after 24 hrs by Western blot analysis. Type of series: functional, cell-based. In a few lines:
as §2
A general note: A western blot detects proteins with antibodies after separation by electrophoresis.

Series [7] in a line: Downregulation of Bcl2 protein expression in human AGS cells measured after 24 hrs by Western blot analysis. The series is classed as functional, cell-based. In a few lines:
as §2

A short description of series [8]: Upregulation of DR5 protein expression in human AGS cells measured after 24 hrs by Western blot analysis. Type of series: functional, cell-based. Summed up:
as §2

In series [9] the test system is AGS. The experiment in a line: Potentiation of TRAIL-induced cytotoxicity in human AGS cells assessed as reduction in cell viability at 5 to 25 uM measured after 24 hrs by FMCA method. Type of series: functional, cell-based. Summed up:
as §1

Series [10] has as its system AGS. Kind of series: Potentiation of TRAIL-induced apoptosis in human AGS cells assessed as increase in cleaved caspase8 level at 16 uM measured after 24 hrs by Western blot analysis. Type of series: functional. Summed up: (§3)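 Western blot in AGS cells for cleaved caspases-3, -8 and -9. Cells are seeded for 24 h, then given compound at 16 μM, TRAIL (100 ng/mL), or both together for 24 h. Lysates are made in the Tris/Triton/deoxycholate lysis buffer with protease inhibitors and run on 12.5% SDS-PAGE. Proteins are transferred to PVDF, immunodetected with HRP secondary antibodies and read by ECL chemiluminescence.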

Series [11] can be described thus: Upregulation of cleaved caspase3 expression in human AGS cells at 8 to 24 uM measured after 24 hrs by Western blot analysis. Type of series: functional, cell-based. In a few lines: as §2
The nature of series [12]: Upregulation of p53 protein expression in human AGS cells measured after 24 hrs by Western blot analysis. The series is classed as functional, cell-based. Summed up:
as §2

Series [13] deals with AGS. Kind of series: Induction of apoptosis in human AGS cells assessed as cleaved caspase3 level at 16 uM measured after 24 hrs by Western blot analysis relative to control. The series is classed as functional. In a few lines:
as §3

In series [14] the test system is AGS. Kind of series: Induction of apoptosis in human AGS cells assessed as cleaved caspase8 level at 16 uM measured after 24 hrs by Western blot analysis relative to control. The series is classed as functional. In a few lines:
as §3

The subject of series [15] is AGS. The experiment in a line: Potentiation of TRAIL-induced apoptosis in human AGS cells assessed as increase in cleaved caspase9 level at 16 uM measured after 24 hrs by Western blot analysis. The series is classed as functional. In a few lines: as §3
The subject of series [16] is AGS. Kind of series: Induction of apoptosis in human AGS cells assessed as cleaved caspase9 level at 16 uM measured after 24 hrs by Western blot analysis relative to control. Type of series: functional. In a few lines: as §3
Series [17] can be described thus: Downregulation of c-FLIP expression in human AGS cells at 8 to 24 uM measured after 24 hrs by Western blot analysis. Type of series: functional, cell-based. Summed up:
as §2

Series [18] relates to AGS. The experiment in a line: Potentiation of TRAIL-induced apoptosis in human AGS cells assessed as increase in cleaved caspase3 level at 16 uM measured after 24 hrs by Western blot analysis. The series is classed as functional. In a few lines:
as §3

A short description of series [19]: Upregulation of cleaved caspase-8 expression in human AGS cells at 8 to 24 uM measured after 24 hrs by Western blot analysis. The series is classed as functional, cell-based. In a few lines:
as §2

Series [20] in a line: Upregulation of cleaved caspase9 expression in human AGS cells at 8 to 24 uM measured after 24 hrs by Western blot analysis. Type of series: functional, cell-based. In a few lines: as §2
Series [21] in a line: Upregulation of Bax protein expression in human AGS cells at 8 to 24 uM measured after 24 hrs by Western blot analysis. Type of series: functional, cell-based. Summed up: as §2
Series [22] is described as follows: Cytotoxicity against HEK293 cells assessed as reduction in cell viability up to 30 uM measured after 24 hrs in presence of TRIAL by FMCA method. Type of series: toxicity, cell-based. Conditions: human, hek293, 24 h. Summed up:
as §1

Series [23] in a line: Downregulation of GSK-3beta protein expression in human AGS cells measured after 24 hrs by Western blot analysis. Type of series: functional, cell-based. In a few lines:
as §2

Series [24] can be described thus: Upregulation of DR4 protein expression in human AGS cells measured after 24 hrs by Western blot analysis. Type of series: functional, cell-based. Summed up: as §2
For series [25], the system named is AGS. Kind of series: Potentiation of TRAIL-induced cytotoxicity against human AGS cells assessed as reduction in cell viability at 20 to 80 uM measured after 24 hrs by FMCA method. The series is classed as functional, cell-based. Summed up:
as §1

In series [26] the test system is AGS. The experiment in a line: Potentiation of TRAIL-induced cytotoxicity against human AGS cells assessed as reduction in cell viability at 10 to 50 uM measured after 24 hrs by FMCA method. The series is classed as functional, cell-based. Summed up:
as §1

Series [27] relates to AGS. Kind of series: Potentiation of TRAIL-induced cytotoxicity against human AGS cells assessed as reduction in cell viability at 10 to 40 uM measured after 24 hrs by FMCA method. The series is classed as functional, cell-based. In a few lines: as §1

Take `C=C[C@]1(C)C=C2C[C@@H](O)[C@H]3C(C)(C)CC[C@H](O)[C@]3(C)[C@@]2(O)CC1`: the result in the series on AGS [1] was Active.
For the molecule `C=C[C@]1(C)C=C2CC[C@H]3C(C)(C)CC[C@H](O)[C@]3(C)[C@@]2(O)CC1`, the result in the series with AGS [2] was Active.
Turning to `C=C[C@@]1(C)CCC2=C([C@H](O)[C@@H](O)[C@H]3C(C)(C)CCC[C@]23C)[C@@H]1OC`, the result with AGS [3] was Active.
On to `C=C[C@]1(C)C=C2[C@@H](O)C[C@H]3C(C)(C)CCC[C@]3(C)[C@@]2(O)[C@H](O)C1`, for which, in the series on AGS [4], the result was Active.
In the case of `C=C[C@@]1(C)C=C2CC[C@H]3C(C)(C)CC[C@H](O)[C@]3(C)[C@H]2[C@H](O)C1`, the outcome with AGS [4] was Active.
Turning to `C=C[C@]1(C)C=C2C[C@@H](OC(C)=O)[C@H]3C(C)(C)CC[C@H](O)[C@]3(C)[C@@]2(O)CC1`, the Activity entry is “Dose-dependent effect” in series [5]; “Dose-dependent effect” in [6]; “Dose-dependent effect” in series [7]; “Dose-dependent effect” in [8]; 65% in the series on AGS [10]; “Dose-dependent effect” in [12]. Besides, the Activity in the series with AGS [13] is 0%; in the series with AGS [14] it was 0%; in the series with AGS [15] it was 75%; with AGS [16], 15%; with AGS [18], 68%; in [22] it was “Non-Toxic”. Also, the Activity entry in series [23] and in [24] was “Dose-dependent effect” throughout. Besides, the outcome (with AGS [9]; in series [11]; in [17]; in [19]; in series [20]; in series [21]) was Active.
With `C=C[C@]1(C)C=C2[C@H](O)C[C@H]3C(C)(C)CC[C@H](O)[C@]3(C)[C@@]2(O)CC1`, the result in the series on AGS [3] was Active.
Regarding `C=C[C@]1(C)C=C2CC[C@H]3C(C)(C)C[C@H](O)[C@H](O)[C@]3(C)[C@H]2CC1`, in the series with AGS [4], the result was Active.
For the molecule `C=C[C@@]1(C)CCC2=C(C[C@@H](O)[C@H]3C(C)(C)CC[C@H](O)[C@]23C)C1=O`, in the series on AGS [25], the outcome was Active.
`C=C[C@@]1(C)CCC2=C([C@H](OC)[C@@H](O)[C@H]3C(C)(C)CCC[C@]23C)[C@@H]1OC`: in the series with AGS [4], the result was Active.
As for `CC1=C[C@@H](O)[C@H](C(C)C)CC1=O`, the result in the series with AGS [25] was Active.
`C=C[C@@]1(C)CCC2=C(C[C@@H](O)[C@H]3C(C)(C)CCC[C@]23C)[C@H]1O`: the outcome with AGS [26] was Active.
Take `C=C[C@]1(C)C=C2[C@H](O)[C@@H](OC(C)=O)[C@H]3C(C)(C)CCC[C@]3(C)[C@@]2(O)CC1`: the outcome in the series on AGS [4] was Active.
As to `C=C[C@@]1(C)CCC2=C([C@H]1OC)[C@H](OC)[C@@H](O)[C@H]1C(C)(C)CCC[C@]21C`, the result in the series with AGS [27] was Active.
Turning to `C=C[C@]1(C)C=C2C[C@@H](OC(C)=O)[C@H]3C(C)(C)CCC(=O)[C@]3(C)[C@@]2(O)CC1`, in the series on AGS [27], the outcome was Active.
Turning to `C=C[C@]1(C)C=C2[C@H](O)[C@@H](OC(C)=O)[C@H]3C(C)(C)CC[C@H](O)[C@]3(C)[C@@]2(O)CC1`, the outcome with AGS [4] was Active.
With `C=C[C@]1(C)C=C2C[C@@H](O)[C@H]3C(C)(C)[C@H](O)C[C@H](O)[C@]3(C)[C@H]2CC1`, the outcome in the series with AGS [26] was Active.
Take `C=C[C@]1(C)C=C2C[C@@H](O)[C@H]3C(C)(C)CCC(=O)[C@]3(C)[C@@]2(O)CC1`: the result with AGS [27] was Active.
